# Screens deposited in PubChem by Johns Hopkins Ion Channel Center.
# An excerpt weighted towards active compounds, which were near 3.5% of everything screened.
# MrgX1 PAM: human MrgX1 positive allosteric modulation, primary screen | Q96LB2 | MrgX1-HEK293, Fluo-4 calcium flux, FDSS; hits give high values | B-score at 10 µM | hit rate 0.63% among 310,000 | AID 588675;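 active means plate-corrected calcium response at least 3 library SD above typical, normal starting fluorescence, not activating the receptor alone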;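 further: compound read alongside a low EC10 to EC30 dose of BAM8-22 agonist; peak minus trough fluorescence over baseline measured at the second addition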
# RGS4 inh: inhibitors of human RGS4 | HEK293 M3R/RGS4 inducible, Fluo-4 calcium flux; hits give high values; triggered by carbachol at its EC20 | B-score at 10 µM | hit rate 0.45% among 310,000;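 active means B-score, a plate-corrected calcium signal, over three deviations above library mean, with baseline fluorescence within five deviations of library mean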;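 further: RGS4 expression induced by doxycycline in cells with stable M3 receptor; B-score is computed from the integrated fluorescence ratio over baseline after carbachol; higher B-score means a larger calcium signal and so more RGS4 inhibition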
# Target sequence (P49798 whole entry, looked up): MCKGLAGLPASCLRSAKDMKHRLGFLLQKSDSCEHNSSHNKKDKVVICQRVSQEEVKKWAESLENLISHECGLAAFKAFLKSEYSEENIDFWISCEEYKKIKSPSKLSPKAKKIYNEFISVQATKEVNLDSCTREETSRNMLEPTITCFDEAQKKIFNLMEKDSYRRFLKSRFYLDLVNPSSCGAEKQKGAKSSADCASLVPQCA
# MrgX1 agonist: human MrgX1 receptor agonism, primary screen | Q96LB2 | MrgX1-HEK293 cells, Fluo-4 calcium fluorescence, agonist mode; hits give high values | hit rate 0.44% among 310,000 | AID 588627 | B-score at 10 µM;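 active means calcium response B-score plate-corrected fluorescence ratio at least 3 library SD, with starting fluorescence B-score inside 5 SD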
#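 Test system: HEK293 cells stably expressing human MrgX1 receptor; Input: fifteen thousand cells per well; Dosing: compound delivered in addition one of three; Schedule: overnight seeding, then 1 h dark dye loading; Technique: Fluo-4 NW calcium fluorescence; Measure: B-scored fluorescence response ratio; Controls: positive and negative controls per plate.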
# RGS4 pot: RGS4 potentiation or activation; B-score at 10 µM; HEK293 M3R/inducible RGS4, carbachol calcium flux Fluo4; hits give low values; AID 463111; hit rate 0.92% among 310,000;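 active means B-score of the integrated calcium signal more than 4 SD below the library mean, with starting fluorescence not abnormally high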;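 further: negative B-score means reduced calcium response which marks RGS4 activation or potentiation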
#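 System: HEK293 FlpIn-TREx cells, stable M3R, doxycycline-inducible RGS4. Timing: overnight RGS4 induction, 30 min dye load 37 °C, 20 min compound RT. Also added: carbachol, ECmax concentration. Measured by: Fluo4 fluorescence kinetic imaging of calcium. Evaluation: integrated calcium ratio converted to B score.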
# MrgX1 antag: human MrgX1 receptor antagonism, primary screen | MRGX1-HEK293 calcium flux, Fluo-4, BAM8-22 antagonism; hits give low values | B-score at 10 µM | hit rate 1.3% among 310,000 | AID 588676;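 active means calcium-response B-score plate-corrected more than 3 library SD below zero, starting fluorescence within 5 deviations, no agonist response on first addition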;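 further: peak minus trough fluorescence over baseline after final BAM8-22 challenge near maximal dose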
# An asterisk follows results filed as active; i = inactive; / = no result given.
SMILES,MrgX1 PAM,RGS4 inh,MrgX1 agonist,RGS4 pot,MrgX1 antag
Cc1c(O)c(CN2CCCC2)cc2c1oc(=O)c1ccccc12,i,i,i,i,i
OCc1nc2ccccc2n1Cc1c(F)cccc1Cl,i,i,i,i,i
O=[N+]([O-])c1ccc(N/N=C/c2sc(N3CCOCC3)nc2-c2ccccc2)c(S(=O)(=O)Nc2ccc(Cl)cc2)c1,/,i,/,-7.45*,/
OCC[C@H]1C[C@@H](O)[C@H](O)[C@]2(CCCCO2)O1,i,i,i,i,i
CCCn1c(C(C)Nc2nc(-c3ccc(C)cc3)cs2)nc2ccccc21 (centres undefined),i,i,i,i,i
CC1=NN(c2ccccc2)C(=O)/C1=C/C=C/c1ccccc1,i,i,i,i,i
COC(=O)c1scc(C)c1-n1ccc(C(=O)C(=O)N(C)C)c1,i,i,i,i,i
CCOc1ccc(C(=O)Nc2cc(-c3nc4ccccc4[nH]3)ccc2C)cc1[N+](=O)[O-],i,i,i,-7.08*,i
CS(=O)(=O)c1cccc(-c2nnc(NC(=O)C3=COCCO3)o2)c1,i,i,i,i,-4.93*
CN(NS(=O)(=O)c1ccc(Cl)cc1)c1ncc(C(F)(F)F)cc1Cl,i,i,i,i,i
Cc1cc(C)[n+](-c2ccc(C(C)C)cc2)c2[nH]c(=O)[nH]c(=O)c12,i,i,i,-9*,i
CC(C)(C)c1cc(C2=CSC3=NCCN23)cc(C(C)(C)C)c1O,i,i,i,-8.11*,i
CCCCCCCCCCOC(=O)Cn1c(COc2cccc(C)c2)[n+](C)c2ccccc21,i,i,i,-8.47*,-5.94*
O=c1c2c(c(-c3ccccc3)nn1Cc1ccccc1)CCCC2,i,i,i,i,i
O=C(NCCO)Nc1ccc2nsnc2c1,i,i,i,i,i
CCOc1ccc(S(=O)(=O)NC(Cc2cnc[nH]2)C(=O)O)cc1 (centres undefined),i,i,i,i,-4.87*
O=C(OCC(=O)N(CCc1ccccc1)Cc1ccccc1)c1ccccc1NCCO,i,i,i,-8.41*,i
Cc1ccc(NC(=S)NCC(C)CSc2ccc(Cl)cc2)cc1 (centres undefined),i,i,i,i,i
CCCc1nc2c(s1)CCc1onc(-c3ccc(Cl)cc3)c1-2,i,i,i,i,i
CCOC(=O)C(C)(C)Oc1cccc2c1S(=O)(=O)c1ccccc1-2,i,i,i,i,i
CCN(Cc1ccccc1)S(=O)(=O)c1ccc(C(=O)N(CCCN(C)C)c2nc3c(C)c(C)ccc3s2)cc1,i,i,i,i,-6.68*
Cc1nn(-c2ccc([N+](=O)[O-])cc2)c2c1C(c1cccc(Br)c1)N1C(=N2)C(=O)Nc2ccccc21 (centres undefined),i,i,i,i,-5.83*
O=C1c2ccccc2NC(c2ccc(-c3ccc(Br)cc3)o2)N1O (centres undefined),i,i,i,i,i
O=C(NN=C1C2CC3CC(C2)CC1C3)c1cccc(S(=O)(=O)N2CCOCC2)c1,i,i,i,i,i
O=C(Oc1ccccc1)N1CCCC1,i,i,i,i,i
SMILES,MrgX1 PAM,RGS4 inh,MrgX1 agonist,RGS4 pot,MrgX1 antag
Cc1ccc(S(=O)(=O)N2[C@@H](c3ccc(Cl)cc3)C(C(=O)O)=CC[C@H]2c2ccc(Cl)c(Cl)c2)cc1,i,/,i,/,-5.1*
O=[N+]([O-])c1cccc(/C=N/Nc2nc(NCc3ccccc3)nc(N3CCOCC3)n2)c1O,i,i,33.9*,i,i
COc1ccccc1CCn1cnc2c3cc(C)ccc3n(C)c2c1=O,i,i,i,-7.05*,i
O=C(Nc1nnc(Cc2ccccc2F)s1)Nc1ccccc1F,i,i,i,i,i
CCCOc1ccc(C(=O)NNC(=S)NC(=O)c2ccccc2[N+](=O)[O-])cc1,8.39*,i,i,i,i
CCn1c(=O)c(C(=O)NNC(=O)c2ccccc2)c(O)c2ccccc21,i,i,30.2*,i,i
